Columns and labels:
[1] = Cell growth inhibition of human Leukemia cancer cells incubated for 48 hrs by SRB assay; format: functional
In short: (§1)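 NCI-60 five-concentration screen: lines seeded 5×10^3–4×10^4 cells/well depending on line; compound diluted in fresh medium at scalar concentrations 0–100 or 0–1000 μM; 48 h exposure, in situ fixation, sulforhodamine B protein staining, optical density read; GI50, TGI and LC50 per NCI procedures; panel mean = mean graph midpoint.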

CNS carcinoma cell [2] = test: Cytostatic activity against human CNS carcinoma cells incubated for 48 hrs by SRB assay; format: functional; in short: as §1
[3] = tested on: Panel NCI-60 (60 carcinoma cell lines); test: Cytostatic activity against human Panel NCI-60 (60 carcinoma cell lines) incubated for 48 hrs by SRB assay; format: functional; in short: as §1
Breast cancer cell line [4] = test: Cytostatic activity against human Breast cancer cells incubated for 48 hrs by SRB assay; format: functional; in short: as §1
CNS carcinoma cell [5] = test: Cell growth inhibition of human CNS carcinoma cells incubated for 48 hrs by SRB assay; format: functional; in short: as §1
Ovarian cancer cell line [6] = test: Cytostatic activity against human Ovarian cancer cells incubated for 48 hrs by SRB assay; format: functional; in short: as §1
Melanoma cell line [7] = test: […] against human Melanoma cells incubated for 48 hrs by SRB assay; format: functional; conditions: read-out: LC50 (the source's name)
In short: (§2)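 NCI DTP five-concentration screen. Cells were seeded at 5 × 10³–4 × 10⁴ cells/well, depending on the line. Compounds were diluted in fresh medium and added at scalar concentrations over 0–1000 µM or 0–100 µM. After 48 h the cells were fixed in situ, stained with sulforhodamine B, and optical density was read. GI50, TGI and LC50 were derived by NCI procedures, and the panel mean is the mean graph midpoint.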

Colon carcinoma cell [8] = test: Cytostatic activity against human Colon carcinoma cells incubated for 48 hrs by SRB assay; format: functional; in short: as §1
Melanoma cell line [9] = test: Cell growth inhibition of human Melanoma cells incubated for 48 hrs by SRB assay; format: functional; in short: as §1
Renal cancer cell line [10] = test: Cell growth inhibition of human Renal cancer cells incubated for 48 hrs by SRB assay; format: functional; in short: as §1
Breast cancer cell line [11] = test: Cell growth inhibition of human Breast cancer cells incubated for 48 hrs by SRB assay; format: functional; conditions: read-out: LC50 (the source's name); in short: as §2
Renal cancer cell line [12] = test: Cytostatic activity against human Renal cancer cells incubated for 48 hrs by SRB assay; format: functional; in short: as §1
[13] = tested on: Panel NCI-60 (60 carcinoma cell lines); test: Cell growth inhibition of human Panel NCI-60 (60 carcinoma cell lines) incubated for 48 hrs by SRB assay; format: functional; in short: as §1
Prostatic carcinoma cell = test: Cell growth inhibition of human Prostate carcinoma cells incubated for 48 hrs by SRB assay; format: functional; in short: as §1
NSCLC = test: Cell growth inhibition of human NSCLC cells incubated for 48 hrs by SRB assay; format: functional; in short: as §1
[14] = Cytotoxicity against human Leukemia cancer cells incubated for 48 hrs by SRB assay; format: functional; conditions: Leukemia cell, read-out: LC50 (the source's name); in short: as §2
Colon carcinoma cell [15] = test: Cytotoxicity against human Colon carcinoma cells incubated for 48 hrs by SRB assay; format: functional; in short: as §1
Breast cancer cell line [16] = test: Cytotoxicity against human Breast cancer cells incubated for 48 hrs by SRB assay; format: functional; in short: as §1
Ovarian cancer cell line [17] = test: Cytotoxicity against human Ovarian cancer cells incubated for 48 hrs by SRB assay; format: functional; in short: as §1
[18] = Cytostatic activity against human Leukemia cancer cells incubated for 48 hrs by SRB assay; format: functional, Leukemia cell; in short: as §1

| SMILES | GI50 [1] [µM] | GI (CNS carcinoma cell [2]) [µM] | GI [3] [µM] | TGI (Breast cancer cell line [4]) [µM] | GI50 (CNS carcinoma cell [5]) [µM] | TGI (Ovarian cancer cell line [6]) [µM] | CC50 (Melanoma cell line [7]) [µM] | TGI (Colon carcinoma cell [8]) [µM] | GI (Melanoma cell line [9]) [µM] | GI50 (Renal cancer cell line [10]) [µM] | CC50 (Breast cancer cell line [11]) [µM] | GI (Renal cancer cell line [12]) [µM] | GI50 [13] [µM] | GI (Prostatic carcinoma cell) [µM] | GI (NSCLC) [µM] | CC50 [14] [µM] | GI (Colon carcinoma cell [15]) [µM] | GI (Breast cancer cell line [16]) [µM] | GI (Ovarian cancer cell line [17]) [µM] | GI [18] [µM] |
| --- | --- | --- | --- | --- | --- | --- | --- | --- | --- | --- | --- | --- | --- | --- | --- | --- | --- | --- | --- | --- |
| COc1cc2c(c(OC)c1OC)/C(=C\c1ccc3ccc4ccc(/C=C5/C(=O)Nc6cc(OC)c(OC)c(OC)c65)nc4c3n1)C(=O)N2 | 4.27 | 67.61 | 70.79 | 64.6 | 13.8 | 93.3 | 85.1 | 5.23 | 18.62 | 26.3 | 10 | 74.13 | 12.9 | 3.39 | 14.45 |  |  |  |  |  |
| COc1ccc2[nH]c(Cl)c(/C=C3/C(=O)N(C)c4cc5c(cc43)/C(=C\c3c(Cl)[nH]c4ccc(OC)cc34)C(=O)N5C)c2c1 | 2.24 | 4.07 | 4.9 | 6.31 | 1.74 | 4.69 | 4.9 | 4.68 | 2.04 | 1.78 | 3.16 | 4.47 | 2.04 | 1.95 | 1.78 | 89.1 | 11.75 | 21.88 | 12.59 | 6.17 |
| COc1cc2c(c(OC)c1OC)C(=Cc1cc(C(C)(C)C)cc(/C=C3\C(=O)Nc4cc(OC)c(OC)c(OC)c43)c1O)C(=O)N2 | 2.19 | 3.31 | 4.37 | 4.9 | 1.62 | 5.13 | 3.63 | 3.89 | 1.82 | 2.19 | 1.86 | 4.9 | 1.95 | 1.91 | 1.95 | 60.3 | 8.13 | 50.12 | 25.12 | 6.03 |
| O=C1Nc2cccc(F)c2/C1=C\c1cccc(/C=C2/C(=O)Nc3cccc(F)c32)c1 | 1.23 | 4.27 | 5.13 | 6.17 | 1.82 | 7.59 | 3.72 | 3.31 | 1.7 | 1.86 | 2 | 4.17 | 1.91 | 2.14 | 2.4 | 100 | 6.76 | 16.98 | 33.88 | 6.92 |
| CC[C@]1(O)C[C@H]2CN(CCc3c([nH]c4ccccc34)[C@@](C(=O)OC)(c3cc4c(cc3OC)N(C=O)[C@H]3[C@@](O)(C(=O)OC)[C@H](OC(C)=O)[C@]5(CC)C=CCN6CC[C@]43[C@@H]65)C2)C1 [VINCRISTINE] | 0.1 |  |  |  | 0.13 |  |  |  | 0.16 | 0.32 | 0.32 |  | 0.2 | 0.13 | 0.25 |  |  |  |  |  |
| CC(C)(C)c1cc(/C=C2/C(=O)Nc3cccc(F)c32)c(O)c(/C=C2/C(=O)Nc3cccc(F)c32)c1 | 1.58 | 6.46 | 6.46 | 8.51 | 2.09 | 5.89 | 5.5 | 6.46 | 2.29 | 2.45 | 2.04 | 7.24 | 2.14 | 2.75 | 2.14 | 22.9 | 16.98 | 33.88 | 15.49 | 4.79 |
| COc1ccc2c(c1)/C(=C\c1ccc3ccc4ccc(/C=C5/C(=O)N(C)c6ccc(OC)cc65)nc4c3n1)C(=O)N2C | 3.16 | 17.78 | 12.88 | 18.6 | 3.16 | 28.2 | 4.79 | 6.31 | 2.14 | 2.34 | 3.09 | 5.89 | 2.63 | 2.57 | 2.57 |  | 13.49 | 64.57 | 89.13 | 56.23 |
| COc1cc2c(/C=C3/C(=O)N(C)c4cc5c(cc43)/C(=C\c3c(Cl)[nH]c4cc(C)c(OC)cc34)C(=O)N5C)c(Cl)[nH]c2cc1C | 1.2 | 7.76 | 7.59 | 10 | 1.82 | 10.7 | 6.46 | 4.17 | 2.34 | 1.95 | 24.6 | 7.24 | 2.04 | 1.82 | 2.19 | 42.7 | 9.77 | 33.11 | 45.71 | 5.37 |
| Cc1cc2c(cc1O)/C(=C\c1cc(C(C)(C)C)cc(C=O)c1O)C(=O)N2 | 0.68 | 10 | 8.91 | 14.8 | 1.2 | 9.55 | 5.75 | 11.5 | 1.78 | 2.57 | 1.82 | 11.48 | 1.91 | 0.87 | 3.47 | 81.3 | 38.02 | 77.62 | 56.23 | 3.72 |
| COc1cc2c(cc1C)NC(=O)/C2=C/c1ccc2ccc3ccc(/C=C4/C(=O)Nc5cc(C)c(OC)cc54)nc3c2n1 | 2.51 | 40.74 | 26.3 | 25.7 | 8.51 | 38.9 | 17.8 | 10.2 | 6.03 | 6.31 | 3.98 | 29.51 | 5.13 | 2.95 | 6.76 |  | 46.77 |  | 77.62 | 22.91 |
| O=C1Nc2ccc(Cl)cc2/C1=C\c1ccc2ccc3ccc(/C=C4/C(=O)Nc5ccc(Cl)cc54)nc3c2n1 | 3.09 | 9.33 | 18.2 | 29.5 | 2.15 | 29.5 | 11.5 | 7.41 | 2.19 | 2.29 | 3.09 | 17.38 | 2.63 | 2.45 | 2.57 |  | 31.62 |  | 69.18 | 83.18 |
| COc1ccc(OC)c2c1NC(=O)/C2=C/c1cccc(/C=C2/C(=O)Nc3c(OC)ccc(OC)c32)c1 | 2.69 | 100 | 72.44 | 81.3 | 4.68 | 69.2 | 61.7 | 63.1 | 7.24 | 7.08 | 5.37 | 81.28 | 5.89 | 5.89 | 9.33 |  |  |  |  | 95.5 |
| CN(C)c1ccc2[nH]c(Cl)c(/C=C3/C(=O)N(C)c4cc5c(cc43)/C(=C\c3c(Cl)[nH]c4ccc(N(C)C)cc34)C(=O)N5C)c2c1 | 17 |  |  |  | 7.08 |  |  |  | 27.54 | 9.77 | 4.17 |  | 14.5 | 10.72 | 18.2 |  |  |  |  |  |
| O=C1Nc2ccc(F)cc2/C1=C\c1cccc(/C=C2/C(=O)Nc3ccc(F)cc32)c1 | 1.66 | 3.24 | 4.47 |  | 1.35 |  | 10.2 |  | 1.58 | 1.58 | 9.33 | 3.47 | 1.62 | 1.48 | 1.82 | 7.41 | 9.33 |  | 32.4 | 9.77 |

— ChEMBL document CHEMBL5500359, “Identification of a new bisindolinone arresting IGROV1 cells proliferation” (Eur J Med Chem, 2024)
